Calls of active or inactive are those of the source. No cut-off for these calls is given here.
What follows are molecules tested against T1, Cannabinoid receptor 2 (Homo sapiens, UniProt P34972) (assay: Displacement of [3H]-CP-55940 from human CB2 receptor expressed in HEK293 cell membranes at 1 to 10 uM after 90 mins relative to control). Details: not given.
T1 sequence (P34972 whole entry): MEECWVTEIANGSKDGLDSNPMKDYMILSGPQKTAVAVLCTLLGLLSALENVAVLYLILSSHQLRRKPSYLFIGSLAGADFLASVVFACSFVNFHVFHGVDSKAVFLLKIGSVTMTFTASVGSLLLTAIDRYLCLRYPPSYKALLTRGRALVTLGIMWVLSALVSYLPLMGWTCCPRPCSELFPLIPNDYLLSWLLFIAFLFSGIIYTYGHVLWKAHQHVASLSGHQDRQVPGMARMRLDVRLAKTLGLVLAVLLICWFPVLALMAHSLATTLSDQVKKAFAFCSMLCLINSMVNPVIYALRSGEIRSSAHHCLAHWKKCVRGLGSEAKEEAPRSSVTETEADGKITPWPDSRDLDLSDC

Row | SMILES | inhibition [%]
1 | CCc1c(C(=O)Nc2ccc3ccccc3c2)cc(C)n1-c1ccccc1 | > 50
2 | CCOC(=O)c1cc(-c2ccccc2)sc1NC(=O)c1cccc2ccccc12 | > 50
3 | CCc1c(C(=O)NC23CC4CC(CC(C4)C2)C3)cc(C)n1-c1ccccc1 | > 50
4 | Cc1cc(C(=O)O)c(C)n1-c1ccccc1 | > 50
5 | CCOC(=O)c1cc(-c2ccccc2)sc1N(S(=O)(=O)c1ccc2ccccc2c1)S(=O)(=O)c1ccc2ccccc2c1 | > 50
6 | Cc1cc(C(=O)Nc2ccc3ccccc3c2)c(C)n1-c1ccccc1 | > 50
7 | Cc1cc(C(=O)NC2CCCCC2)c(C)n1-c1ccccc1 | > 50
8 | CCc1c(C(=O)NC2CCCCC2)cc(C)n1-c1ccccc1 | > 50
9 | CCOC(=O)c1c(NS(=O)(=O)c2cccc3ccccc23)sc2c1CCCC2 | > 50
10 | CCOC(=O)c1c(NS(C)(=O)=O)sc2c1CCCC2 | > 50
11 | CCOC(=O)c1c(NC(=O)c2ccc3ccccc3c2)sc2c1CCCC2 | > 50
12 | CCc1c(C(=O)NCCc2ccccc2)cc(C)n1-c1ccccc1 | > 50
13 | CCOC(=O)c1c(N)sc2c1CCCC2 | > 50
14 | CCOC(=O)c1c(NS(=O)(=O)c2ccccc2)sc2c1CCCC2 | > 50
15 | CCOC(=O)c1c(NS(=O)(=O)c2ccc3ccccc3c2)sc2c1CCCC2 | > 50
16 | CCOC(=O)c1cc(-c2ccccc2)sc1NS(C)(=O)=O | > 50

What follows are molecules tested on HEK293 (assay: Selectivity index, ratio of Ki for human CB1 receptor expressed in HEK293 cell membranes to Ki for human CB2 receptor expressed in HEK293 cell membranes). Details: not given.
Assay type: cell-based

Row | SMILES | Ratio Ki
17 | CCc1c(C(=O)Nc2ccc3ccccc3c2)cc(C)n1-c1ccccc1 | 11.1
18 | CCOC(=O)c1cc(-c2ccccc2)sc1NC(=O)c1cccc2ccccc12 | > 167
19 | CCc1c(C(=O)NC23CC4CC(CC(C4)C2)C3)cc(C)n1-c1ccccc1 | 195 to 200
20 | Cc1cc(C(=O)Nc2ccc3ccccc3c2)c(C)n1-c1ccccc1 | 4.82
21 | Cc1cc(C(=O)NC2CCCCC2)c(C)n1-c1ccccc1 | > 59.6
22 | CCc1c(C(=O)NC2CCCCC2)cc(C)n1-c1ccccc1 | > 26.8
23 | CCOC(=O)c1c(NS(=O)(=O)c2cccc3ccccc23)sc2c1CCCC2 | > 12.5
24 | CCOC(=O)c1c(NC(=O)c2ccc3ccccc3c2)sc2c1CCCC2 | > 5.6
25 | CCc1c(C(=O)NCCc2ccccc2)cc(C)n1-c1ccccc1 | > 13.9
26 | CCOC(=O)c1c(NS(=O)(=O)c2ccccc2)sc2c1CCCC2 | > 5.02

What follows are molecules tested against Cannabinoid receptor 1 (CB1) (Homo sapiens, UniProt P21554) (assay: Displacement of [3H]-CP-55940 from human CB1 receptor expressed in HEK293 cell membranes at 1 to 10 uM after 90 mins relative to control). Details: membranes of HEK293 cells expressing human CB1 receptor, probe [3H]-CP-55940.
Cannabinoid receptor 1 (CB1), sequence (P21554 whole entry): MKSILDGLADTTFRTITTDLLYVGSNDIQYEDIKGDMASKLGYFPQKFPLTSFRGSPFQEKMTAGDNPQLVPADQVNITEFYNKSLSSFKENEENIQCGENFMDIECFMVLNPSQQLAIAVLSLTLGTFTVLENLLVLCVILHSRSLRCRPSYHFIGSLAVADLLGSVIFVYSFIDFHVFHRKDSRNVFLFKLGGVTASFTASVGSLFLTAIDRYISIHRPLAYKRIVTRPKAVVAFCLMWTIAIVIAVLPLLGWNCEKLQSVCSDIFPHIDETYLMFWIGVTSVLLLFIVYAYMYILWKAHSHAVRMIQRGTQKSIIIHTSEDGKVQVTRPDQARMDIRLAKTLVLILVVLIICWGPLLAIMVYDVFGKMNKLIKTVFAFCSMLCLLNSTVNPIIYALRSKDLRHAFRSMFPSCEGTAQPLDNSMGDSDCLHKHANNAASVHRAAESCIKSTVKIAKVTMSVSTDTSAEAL

Row | SMILES | inhibition at 1.5 h, up to 10 µM [%]
27 | CCc1c(C(=O)Nc2ccc3ccccc3c2)cc(C)n1-c1ccccc1 | > 50
28 | CCOC(=O)c1cc(-c2ccccc2)sc1NC(=O)c1cccc2ccccc12 | > 50
29 | CCc1c(C(=O)NC23CC4CC(CC(C4)C2)C3)cc(C)n1-c1ccccc1 | > 50
30 | Cc1cc(C(=O)O)c(C)n1-c1ccccc1 | > 50
31 | CCOC(=O)c1cc(-c2ccccc2)sc1N(S(=O)(=O)c1ccc2ccccc2c1)S(=O)(=O)c1ccc2ccccc2c1 | > 50
32 | Cc1cc(C(=O)Nc2ccc3ccccc3c2)c(C)n1-c1ccccc1 | > 50
33 | Cc1cc(C(=O)NC2CCCCC2)c(C)n1-c1ccccc1 | > 50
34 | CCc1c(C(=O)NC2CCCCC2)cc(C)n1-c1ccccc1 | > 50
35 | CCOC(=O)c1c(NS(=O)(=O)c2cccc3ccccc23)sc2c1CCCC2 | > 50
36 | CCOC(=O)c1c(NS(C)(=O)=O)sc2c1CCCC2 | > 50
37 | CCOC(=O)c1c(NC(=O)c2ccc3ccccc3c2)sc2c1CCCC2 | > 50
38 | CCc1c(C(=O)NCCc2ccccc2)cc(C)n1-c1ccccc1 | > 50
39 | CCOC(=O)c1c(N)sc2c1CCCC2 | > 50
40 | CCOC(=O)c1c(NS(=O)(=O)c2ccccc2)sc2c1CCCC2 | > 50
41 | CCOC(=O)c1c(NS(=O)(=O)c2ccc3ccccc3c2)sc2c1CCCC2 | > 50
42 | CCOC(=O)c1cc(-c2ccccc2)sc1NS(C)(=O)=O | > 50

What follows are molecules tested against T1, Cannabinoid receptor 2 (assay: Inverse agonist activity at human CB2 receptor expressed in CHO-K1 cells assessed as increase in NKH-477-induced intracellular cAMP levels after 30 mins by luminescence assay). Details: not given.
Assay type: functional, cell-based
Method in brief: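 CHO-K1 cells stably overexpressing human CB2, plated 30,000 cells/well and held overnight at 37 °C, 5% CO2. Compounds were added with NKH-477 (water-soluble forskolin analogue; 3x of 25µM solution) for 30 min at 37°C. cAMP was read by enzyme-fragment-complementation chemiluminescence. Values are normalized to NKH-477 alone as 100% response. Three independent experiments, triplicate.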

Row | SMILES | Activity
43 | CCc1c(C(=O)NC23CC4CC(CC(C4)C2)C3)cc(C)n1-c1ccccc1 | Active

Each molecule was assayed against T1, Cannabinoid receptor 2. Details: not given.

Row | SMILES | IC50 [µM]
44 | CCc1c(C(=O)NC23CC4CC(CC(C4)C2)C3)cc(C)n1-c1ccccc1 | 0.398

The molecules below were run against T1, Cannabinoid receptor 2 (assay: Displacement of [3H]-CP-55940 from human CB2 receptor expressed in HEK293 cell membranes after 90 mins by radioligand binding assay). Details: not given.
Method in brief: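 Compounds were screened at 1 and 10 µM; those displacing over 50% were run at 0.1nM–10µM. Ki by Cheng-Prusoff from IC50. At least three experiments, duplicate.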

Row | SMILES | Ki [µM]
45 | CCc1c(C(=O)Nc2ccc3ccccc3c2)cc(C)n1-c1ccccc1 | 0.057
46 | CCOC(=O)c1cc(-c2ccccc2)sc1NC(=O)c1cccc2ccccc12 | 0.0598
47 | CCc1c(C(=O)NC23CC4CC(CC(C4)C2)C3)cc(C)n1-c1ccccc1 | 0.00615
48 | Cc1cc(C(=O)O)c(C)n1-c1ccccc1 | > 10
49 | CCOC(=O)c1cc(-c2ccccc2)sc1N(S(=O)(=O)c1ccc2ccccc2c1)S(=O)(=O)c1ccc2ccccc2c1 | > 10
50 | Cc1cc(C(=O)Nc2ccc3ccccc3c2)c(C)n1-c1ccccc1 | 0.0583
51 | Cc1cc(C(=O)NC2CCCCC2)c(C)n1-c1ccccc1 | 0.168
52 | CCc1c(C(=O)NC2CCCCC2)cc(C)n1-c1ccccc1 | 0.171
53 | CCOC(=O)c1c(NS(=O)(=O)c2cccc3ccccc23)sc2c1CCCC2 | 0.8
54 | CCOC(=O)c1c(NS(C)(=O)=O)sc2c1CCCC2 | > 10
55 | CCOC(=O)c1c(NC(=O)c2ccc3ccccc3c2)sc2c1CCCC2 | 1.79
56 | CCc1c(C(=O)NCCc2ccccc2)cc(C)n1-c1ccccc1 | 0.718
57 | CCOC(=O)c1c(N)sc2c1CCCC2 | > 10
58 | CCOC(=O)c1c(NS(=O)(=O)c2ccccc2)sc2c1CCCC2 | 1.99
59 | CCOC(=O)c1c(NS(=O)(=O)c2ccc3ccccc3c2)sc2c1CCCC2 | > 10
60 | CCOC(=O)c1cc(-c2ccccc2)sc1NS(C)(=O)=O | > 10

The molecules below were run against Cannabinoid receptor 1 (Homo sapiens, UniProt P21554) (assay: Displacement of [3H]-CP-55940 from human CB1 receptor expressed in HEK293 cell membranes after 90 mins by radioligand binding assay). Details: not given.
Cannabinoid receptor 1, sequence (P21554 whole entry): as above

Row | SMILES | Ki [µM]
61 | CCc1c(C(=O)Nc2ccc3ccccc3c2)cc(C)n1-c1ccccc1 | 0.633
62 | CCOC(=O)c1cc(-c2ccccc2)sc1NC(=O)c1cccc2ccccc12 | > 10
63 | CCc1c(C(=O)NC23CC4CC(CC(C4)C2)C3)cc(C)n1-c1ccccc1 | 1.2
64 | Cc1cc(C(=O)O)c(C)n1-c1ccccc1 | > 10
65 | CCOC(=O)c1cc(-c2ccccc2)sc1N(S(=O)(=O)c1ccc2ccccc2c1)S(=O)(=O)c1ccc2ccccc2c1 | > 10
66 | Cc1cc(C(=O)Nc2ccc3ccccc3c2)c(C)n1-c1ccccc1 | 0.281
67 | Cc1cc(C(=O)NC2CCCCC2)c(C)n1-c1ccccc1 | > 10
68 | CCc1c(C(=O)NC2CCCCC2)cc(C)n1-c1ccccc1 | 4.57
69 | CCOC(=O)c1c(NS(=O)(=O)c2cccc3ccccc23)sc2c1CCCC2 | > 10
70 | CCOC(=O)c1c(NS(C)(=O)=O)sc2c1CCCC2 | > 10
71 | CCOC(=O)c1c(NC(=O)c2ccc3ccccc3c2)sc2c1CCCC2 | > 10
72 | CCc1c(C(=O)NCCc2ccccc2)cc(C)n1-c1ccccc1 | > 10
73 | CCOC(=O)c1c(N)sc2c1CCCC2 | > 10
74 | CCOC(=O)c1c(NS(=O)(=O)c2ccccc2)sc2c1CCCC2 | > 10
75 | CCOC(=O)c1c(NS(=O)(=O)c2ccc3ccccc3c2)sc2c1CCCC2 | > 10
76 | CCOC(=O)c1cc(-c2ccccc2)sc1NS(C)(=O)=O | > 10

These molecules were tested against T1, Cannabinoid receptor 2 (assay: Antagonist activity at human CB2 receptor expressed in CHO-K1 cells assessed as increase in NKH-477-induced intracellular cAMP levels preincubated for 15 mins followed by JWH-133 addition after 30 mins by luminescence assay). Details: not given.
Assay type: functional, cell-based

Row | SMILES | Activity
77 | CCc1c(C(=O)NC23CC4CC(CC(C4)C2)C3)cc(C)n1-c1ccccc1 | Active

From ChEMBL document CHEMBL3865825, “Discovery of novel Tetrahydrobenzo[b]thiophene and pyrrole based scaffolds as potent and selective CB2 receptor ligands: The structural elements controlling binding affinity, selectivity and functionality” (Eur J Med Chem, 2016)
